Source: ChEMBL document CHEMBL4689842, “EUbOPEN Chemogenomics Library wave 1” (2021)

System: Fibroblast
Assay: Multiplex assay against human fibroblast
Assay type: toxicity, cell-based
Summary of the method: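 Live cells were stained at seeding with Hoechst33342, BioTracker Green Microtubule Cytoskeleton Dye, MitoTracker Red and Annexin V Alexa Fluor 680. Following compound addition, they were imaged on a CQ1 microscope at 37°C and 5% CO2 and gated by CellPathfinder machine learning into Hoechst high-intensity objects or normal cells, with normal cells split into healthy, pyknosed or fragmented nuclei and pyknosed cells into mitotic or apoptotic. Tubulin, mitochondrial-mass and membrane-permeability phenotypes are per cents of healthy-nucleus cells.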

[1] = 12 h, 1 µM, compound concentration 1 uM, replicate 1
[2] = 12 h, 1 µM, compound concentration 1 uM, replicate 2
[3] = 12 h, 10 µM, compound concentration 10 uM, replicate 1
[4] = 12 h, 10 µM, compound concentration 10 uM, replicate 2
[5] = 24 h, 1 µM, compound concentration 1 uM, replicate 1
[6] = 24 h, 1 µM, compound concentration 1 uM, replicate 2
[7] = 24 h, 10 µM, compound concentration 10 uM, replicate 1
[8] = 24 h, 10 µM, compound concentration 10 uM, replicate 2
[9] = 48 h, 1 µM, compound concentration 1 uM, replicate 1
[10] = 48 h, 1 µM, compound concentration 1 uM, replicate 2
[11] = 48 h, 10 µM, compound concentration 10 uM, replicate 1
[12] = 48 h, 10 µM, compound concentration 10 uM, replicate 2

COc1cccc([C@@H](C)NCCCc2ccccc2Cl)c1.Cl [TECALCET HYDROCHLORIDE]
Population Apoptotic (%) [1]: 55% | Population Fragmented Nuclei (%) [1]: 20% | Population Healthy Nuclei (%) [1]: 53% | Population Hoechst High Intensity Objects (%) [1]: 9% | Population Membrane Permeable-Phenotype (%) [1]: 22% | Population Mitochondria Different-Phenotype (%) [1]: 4% | Population Mitotic Cells (%) [1]: 44% | Population Normal (%) [1]: 90% | Population Pyknosed Nuclei (%) [1]: 25% | Population Tubulin-Different-Phenotype (%) [1]: 53% | Total Cell Count [1]: 222 | Population Apoptotic (%) [2]: 16% | Population Fragmented Nuclei (%) [2]: 10% | Population Healthy Nuclei (%) [2]: 81% | Population Hoechst High Intensity Objects (%) [2]: 10% | Population Membrane Permeable-Phenotype (%) [2]: 6% | Population Mitochondria Different-Phenotype (%) [2]: 20% | Population Mitotic Cells (%) [2]: 83% | Population Normal (%) [2]: 89% | Population Pyknosed Nuclei (%) [2]: 8% | Population Tubulin-Different-Phenotype (%) [2]: 18% | Total Cell Count [2]: 70 | Population Apoptotic (%) [3]: 62% | Population Fragmented Nuclei (%) [3]: 26% | Population Healthy Nuclei (%) [3]: 43% | Population Hoechst High Intensity Objects (%) [3]: 12% | Population Membrane Permeable-Phenotype (%) [3]: 11% | Population Mitochondria Different-Phenotype (%) [3]: 17% | Population Mitotic Cells (%) [3]: 37% | Population Normal (%) [3]: 87% | Population Pyknosed Nuclei (%) [3]: 29% | Population Tubulin-Different-Phenotype (%) [3]: 71% | Total Cell Count [3]: 183 | Population Apoptotic (%) [4]: 41% | Population Fragmented Nuclei (%) [4]: 7% | Population Healthy Nuclei (%) [4]: 75% | Population Hoechst High Intensity Objects (%) [4]: 5% | Population Membrane Permeable-Phenotype (%) [4]: 18% | Population Mitochondria Different-Phenotype (%) [4]: 90% | Population Mitotic Cells (%) [4]: 58% | Population Normal (%) [4]: 94% | Population Pyknosed Nuclei (%) [4]: 17% | Population Tubulin-Different-Phenotype (%) [4]: 96% | Total Cell Count [4]: 83 | Population Apoptotic (%) [5]: 56% | Population Fragmented Nuclei (%) [5]: 28% | Population Healthy Nuclei (%) [5]: 50% | Population Hoechst High Intensity Objects (%) [5]: 10% | Population Membrane Permeable-Phenotype (%) [5]: 26% | Population Mitochondria Different-Phenotype (%) [5]: 4% | Population Mitotic Cells (%) [5]: 43% | Population Normal (%) [5]: 89% | Population Pyknosed Nuclei (%) [5]: 21% | Population Tubulin-Different-Phenotype (%) [5]: 62% | Total Cell Count [5]: 217 | Population Apoptotic (%) [6]: 77% | Population Fragmented Nuclei (%) [6]: 8% | Population Healthy Nuclei (%) [6]: 80% | Population Hoechst High Intensity Objects (%) [6]: 8% | Population Membrane Permeable-Phenotype (%) [6]: 6% | Population Mitochondria Different-Phenotype (%) [6]: 6% | Population Mitotic Cells (%) [6]: 22% | Population Normal (%) [6]: 91% | Population Pyknosed Nuclei (%) [6]: 10% | Population Tubulin-Different-Phenotype (%) [6]: 12% | Total Cell Count [6]: 95 | Population Apoptotic (%) [7]: 61% | Population Fragmented Nuclei (%) [7]: 25% | Population Healthy Nuclei (%) [7]: 53% | Population Hoechst High Intensity Objects (%) [7]: 17% | Population Membrane Permeable-Phenotype (%) [7]: 13% | Population Mitochondria Different-Phenotype (%) [7]: 31% | Population Mitotic Cells (%) [7]: 38% | Population Normal (%) [7]: 82% | Population Pyknosed Nuclei (%) [7]: 21% | Population Tubulin-Different-Phenotype (%) [7]: 75% | Total Cell Count [7]: 178 | Population Apoptotic (%) [8]: 35% | Population Fragmented Nuclei (%) [8]: 8% | Population Healthy Nuclei (%) [8]: 70% | Population Hoechst High Intensity Objects (%) [8]: 8% | Population Membrane Permeable-Phenotype (%) [8]: 24% | Population Mitochondria Different-Phenotype (%) [8]: 91% | Population Mitotic Cells (%) [8]: 64% | Population Normal (%) [8]: 91% | Population Pyknosed Nuclei (%) [8]: 20% | Population Tubulin-Different-Phenotype (%) [8]: 92% | Total Cell Count [8]: 97 | Population Apoptotic (%) [9]: 54% | Population Fragmented Nuclei (%) [9]: 28% | Population Healthy Nuclei (%) [9]: 60% | Population Hoechst High Intensity Objects (%) [9]: 10% | Population Membrane Permeable-Phenotype (%) [9]: 19% | Population Mitochondria Different-Phenotype (%) [9]: 3% | Population Mitotic Cells (%) [9]: 45% | Population Normal (%) [9]: 89% | Population Pyknosed Nuclei (%) [9]: 10% | Population Tubulin-Different-Phenotype (%) [9]: 42% | Total Cell Count [9]: 229 | Population Apoptotic (%) [10]: 0% | Population Healthy Nuclei (%) [10]: 70% | Population Hoechst High Intensity Objects (%) [10]: 13% | Population Membrane Permeable-Phenotype (%) [10]: 13% | Population Mitochondria Different-Phenotype (%) [10]: 4% | Population Mitotic Cells (%) [10]: 100% | Population Normal (%) [10]: 87% | Population Pyknosed Nuclei (%) [10]: 1% | Population Tubulin-Different-Phenotype (%) [10]: 40% | Total Cell Count [10]: 100 | Population Apoptotic (%) [11]: 76% | Population Fragmented Nuclei (%) [11]: 46% | Population Healthy Nuclei (%) [11]: 45% | Population Hoechst High Intensity Objects (%) [11]: 21% | Population Membrane Permeable-Phenotype (%) [11]: 6% | Population Mitochondria Different-Phenotype (%) [11]: 16% | Population Mitotic Cells (%) [11]: 23% | Population Normal (%) [11]: 78% | Population Pyknosed Nuclei (%) [11]: 8% | Population Tubulin-Different-Phenotype (%) [11]: 60% | Total Cell Count [11]: 207 | Population Apoptotic (%) [12]: 0% | Population Fragmented Nuclei (%) [12]: 56% | Population Healthy Nuclei (%) [12]: 43% | Population Hoechst High Intensity Objects (%) [12]: 15% | Population Membrane Permeable-Phenotype (%) [12]: 0% | Population Mitochondria Different-Phenotype (%) [12]: 12% | Population Mitotic Cells (%) [12]: 100% | Population Normal (%) [12]: 84% | Population Pyknosed Nuclei (%) [12]: 0% | Population Tubulin-Different-Phenotype (%) [12]: 76% | Total Cell Count [12]: 138
